mABHD4 FP = inhibitors of mouse ABHD4 | inhibition, % at 8.92 µM | Q8VD66 | purified mABHD4, FP-Rh probe fluorescence polarization | 370,000 tested, 0.54% active;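 active means inhibition exceeding the mean over every tested compound plus 3 SD, cut at about 30% in these data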
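Test system: mouse ABHD4 enzyme, wild type. Reagent: FP-Rh fluorescent activity-based probe, added after compound pre-incubation. Timing: pre-incubation 45 min, probe exposure 60 min, at 25 °C. Technique: FP readout, ex 525 nm / em 598 nm. Benchmarks: high control S159A mutant with DMSO, low control median of compound wells.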
HTRA1 inhibitor = inhibitors of human serine peptidase HTRA1. Q92743. recombinant HTRA1, FP-rhodamine activity-based probe, fluorescence polarization. inhibition, % at 5.96 µM. 340,000 tested, 0.5% active; in the data active means inhibition above about 36%
TCR-CD3 inh = human TCR-CD3 binding inhibition. TAMRA-labeled TCR probe fluorescence, biochemical. inhibition, % at 9.4 µM. 360,000 tested, 0.37% active; in the data active means inhibition above about 19%;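 further: recombinant mutant TCR 2C K166C tagged with TAMRA read by polarization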
Tn7 DDE FP = inhibitors of Tn7 peptide binding to human fibrin DD(E); P02675; FP displacement of FITC-Tn7 peptide from fibrin DD(E); 0% = median of compound wells per plate; inhibition, % at 8.3 µM; 370,000 tested, 0.13% active; AID 720508;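 active means inhibition above the mean of compounds falling within the control limits plus 3 SD of them, cut at about 14% in these data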
Target sequence (P02675 whole entry, looked up): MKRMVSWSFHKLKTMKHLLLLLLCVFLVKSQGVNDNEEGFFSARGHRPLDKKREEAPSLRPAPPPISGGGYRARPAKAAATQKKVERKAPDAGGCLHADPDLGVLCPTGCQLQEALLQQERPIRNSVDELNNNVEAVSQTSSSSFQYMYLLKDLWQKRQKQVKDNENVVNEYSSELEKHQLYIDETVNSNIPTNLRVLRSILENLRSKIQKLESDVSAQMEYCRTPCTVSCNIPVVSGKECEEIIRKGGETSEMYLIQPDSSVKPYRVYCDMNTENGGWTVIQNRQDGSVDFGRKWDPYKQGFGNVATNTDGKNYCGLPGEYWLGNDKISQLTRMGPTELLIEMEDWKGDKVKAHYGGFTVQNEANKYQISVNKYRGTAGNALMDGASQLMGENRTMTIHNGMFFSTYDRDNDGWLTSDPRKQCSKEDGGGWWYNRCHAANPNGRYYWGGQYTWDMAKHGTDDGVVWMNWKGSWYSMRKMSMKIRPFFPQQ
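Assay system: Human fibrin DD(E) protein | Medium: Tris buffer with calcium and detergent, pH 7.8 | Reagent: 0.1 µM fluorescent Tn7 | Compound dosing: Single point at 8.3 µM | Times: 10 min preincubation, 3 h with tracer, room temperature | Detection: Fluorescence polarization of the labelled Tn7 tracer | Controls: Aha-Tn7 high control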
Tn6 DDE FP = disrupts Tn6 cyclic peptide binding to fibrin D-Dimer-E complex | P02675 | Fibrin DD(E) TRITC-Tn6 fluorescence polarization displacement | inhibition, % at 8.3 µM | 370,000 tested, 0.21% active;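 active means inhibition above a per-campaign cutoff: mean of compounds within control limits plus 3 SD, cut at about 15% in these data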
HTRA1 conf = confirmation of human HTRA1 inhibitors; shares compounds with HTRA1 inhibitor; recombinant HTRA1, FP-rhodamine activity-based probe, fluorescence polarization; inhibition, % at 5.96 µM; 1,600 tested, 66% active; AID 540248;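 active means mean inhibition over three repeats above a set limit taken from the earlier primary screen, cut at about 37% in these data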;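 further: inhibitors block probe binding so polarization drops and inhibition rises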
Of the large screens only hits and unclear results are named; the others gave an inactive call (follow-up assays come after a bar, where shown). Only some compounds are listed: those with a hit (about 1.3% of all), similar ones and a draw of the others.

O=C1CC(=O)Nc2cc(S(=O)(=O)Nc3cccc(C(F)(F)F)c3)ccc2N1	none
O=C(N/N=C/c1ccc(O)c(O)c1)c1ccc(CSc2cccc3cccnc23)cc1	HTRA1 inhibitor 57 | HTRA1 conf 85
CCCC(=O)NC(c1ccco1)c1cc(Cl)c2cccnc2c1O (stereo unspecified)	HTRA1 inhibitor 47 | HTRA1 conf 54
CC(=O)Nc1ccc(C=NNc2ccc([N+](=O)[O-])cc2S(=O)(=O)Nc2ccccc2C(=O)O)cc1	none
Cc1ccc2nc(-c3cc(N)cc(N)c3)oc2c1	HTRA1 inhibitor 37 | HTRA1 conf inactive
CC1=Nc2ccccc2/C1=C\c1nc(-c2ccccc2)oc1O	none
O=C(c1ccccc1)c1ccc(C(=O)O)c(C(=O)O)c1	none
O=c1oc2ccccc2nc1/C=C(O)/C=C/c1ccc(F)cc1	none
Cc1ccc(NC(=S)N2CC(C)OC(C)C2)cc1C (stereo unspecified)	none
Cc1ccccc1N=Cc1cccc(O)c1O	HTRA1 inhibitor 49 (no result: mABHD4 FP, TCR-CD3 inh, Tn7 DDE FP, Tn6 DDE FP) | HTRA1 conf inactive
CC(=O)Nc1nnc(SCC(=O)Nc2ccc(N3CCOCC3)c(Cl)c2)s1	none
O=C(Oc1ccc(Cl)c2cccnc12)c1cccnc1	HTRA1 inhibitor 71 | HTRA1 conf 82
O=C(COC(=O)c1nc(Cl)ccc1Cl)Nc1ncc(Cl)cc1Cl	HTRA1 inhibitor 63 | HTRA1 conf inactive
O=C1CC(Nc2ccccc2)C(=O)N1CCc1ccccc1 (stereo unspecified)	none
CCCCC(CC)CN=C(N)NC(N)=NCCCCCCN=C(N)NC(N)=NCC(CC)CCCC (stereo unspecified)	HTRA1 inhibitor 55 (no result: mABHD4 FP, TCR-CD3 inh, Tn7 DDE FP, Tn6 DDE FP) | HTRA1 conf 93
CC(C)Oc1ccc(C(=O)NCCCNC(=O)c2ccccn2)cc1	none
CCN(CC)S(=O)(=O)c1ccc2c(c1)nc(SC(C)C(N)=O)n2-c1ccc(OC)cc1 (stereo unspecified)	none
Cc1noc(C)c1COc1ccccc1C(=O)N1CCN(S(=O)(=O)c2ccc(C(C)C)cc2)CC1	none
CC(=O)N1c2ccc(S(=O)(=O)NCc3ccco3)cc2CC1C (stereo unspecified)	none
CCc1ccc(NC(=O)Cn2nnc(-c3ccc(C)cc3-n3cnnn3)n2)cc1	none
Cc1ccc(N(C)S(=O)(=O)c2cccc(C(=O)OCC(=O)N(C)Cc3ccccc3)c2)cc1	none
CC(=O)N1CCN(C(=O)c2ccc(S(=O)(=O)Nc3ccccc3C)cc2)CC1	none
COc1ccccc1N(C)S(=O)(=O)c1ccc(C(=O)OCC(=O)N(C)c2ccccc2)cc1	none
CC(=O)c1coc2c1cc(O)c1ccccc12	none
C=CCn1cc(/C=N/Nc2nc3ccccc3[nH]2)c2ccccc21	HTRA1 inhibitor 41 | HTRA1 conf 42
CCOc1ccc(N2C(=O)CS/C2=C(\C(Cl)=C(Cl)Cl)[N+](=O)[O-])cc1	HTRA1 inhibitor 42 (no result: mABHD4 FP, TCR-CD3 inh, Tn7 DDE FP, Tn6 DDE FP) | HTRA1 conf active
Cc1ccc(NC(=O)C(c2ccccc2)N2CCN(CC(=O)N3CCOCC3)CC2)cc1 (stereo unspecified)	none
CC(C)C(=O)NC(c1cccc([N+](=O)[O-])c1)c1ccc2cccnc2c1O (stereo unspecified)	HTRA1 inhibitor 44 | HTRA1 conf 46
O=C(N/N=C\c1ccc([N+](=O)[O-])s1)c1cncc(Br)c1	HTRA1 inhibitor 56 | HTRA1 conf 52
O=C(CSc1nc2nn(-c3ccccc3)c(=O)c-2c2n1CCCCC2)c1ccc(O)c(O)c1	HTRA1 inhibitor 74 (no result: mABHD4 FP, TCR-CD3 inh, Tn7 DDE FP, Tn6 DDE FP) | HTRA1 conf 97
COc1c(-c2ccc(O)c(O)c2)oc2cc(O)cc(O)c2c1=O	HTRA1 inhibitor 37 | HTRA1 conf 48
COc1cc(CNc2ccc(N3CCCC3)cc2)ccc1OCc1ccccc1F	HTRA1 inhibitor 40 (no result: mABHD4 FP, TCR-CD3 inh, Tn7 DDE FP, Tn6 DDE FP) | HTRA1 conf inactive
CCCCC(=O)NC(c1ccccc1OC)c1ccc2cccnc2c1O (stereo unspecified)	HTRA1 inhibitor 60 | HTRA1 conf 52
CC1=C(C(=O)Nc2ccccn2)C(c2ccc(Br)cc2)n2ncnc2N1 (stereo unspecified)	none
CCOC(=O)c1sc(N(Cc2ccccc2)C(=O)COC(=O)c2ccccc2O)nc1C	none
CN(C)c1ccc(NC(=O)CSCc2nc3c(nnn3Cc3ccc(F)cc3)c(=O)[nH]2)cc1	HTRA1 inhibitor 38 (no result: mABHD4 FP, TCR-CD3 inh, Tn7 DDE FP, Tn6 DDE FP) | HTRA1 conf inactive
O=C(Nc1ccc(O)cc1)C1CC=CCC1 (stereo unspecified)	HTRA1 inhibitor 48 | HTRA1 conf 42
COc1cccc(-c2nc(-c3ccc(NC(=O)c4cccs4)cc3)no2)c1	none
COc1ccc(N(CC(=O)Nc2ccccc2C(=O)NCC(C)C)S(C)(=O)=O)cc1	none
Cc1nn(-c2ccccc2)c(C)c1NC(=O)c1ccc(S(=O)(=O)N2CCCC2)cc1	none
CCC(=O)NC(c1cccs1)c1ccc2cccnc2c1O (stereo unspecified)	HTRA1 inhibitor 41 | HTRA1 conf 46
COc1ccccc1C(NC(C)=O)c1cc(Cl)c2cccnc2c1O (stereo unspecified)	HTRA1 inhibitor 49 | HTRA1 conf 71
Brc1csc(/C=N/Nc2nc3ccccc3s2)c1	HTRA1 inhibitor 40 | HTRA1 conf inactive
Cc1cc(SCC(=O)N/N=C/c2ccc(O)c(O)c2)c(C)cc1Br	HTRA1 inhibitor 77 | HTRA1 conf 76
COc1ccc(C(=O)Oc2ccc3oc(=O)sc3c2)cc1	HTRA1 inhibitor 45 | HTRA1 conf inactive
Cc1cc(C)nc(Nc2ccc(N3CCCC3)cc2)n1	HTRA1 inhibitor 40 | HTRA1 conf 40
CCCCCCCCCCCCC/C=C/[C@@H](O)[C@@H](N)CO	HTRA1 inhibitor 38 | HTRA1 conf 67
O=C(O)Cn1c2ccccc2c2n[nH]c(=S)nc21	none
COc1ccc(OC)c(/C=N/NC(=O)CCc2ccc(O)c(O)c2)c1	HTRA1 inhibitor 53 | HTRA1 conf 79
COc1ccc(Br)cc1/C=C/C(=O)c1ccc(NC(C)=O)cc1	none
CCCN1C(=O)N(C)C(N(O)C(=O)NC)C1(C)C (stereo unspecified)	none
CC(C)Cn1c(N)c(C(=O)COC(=O)C2CC(=O)N(Cc3ccccc3Cl)C2)c(=O)n(C)c1=O (stereo unspecified)	none
CCCC(=O)NC(c1ccccc1OC)c1ccc2cccnc2c1O (stereo unspecified)	none (no result: mABHD4 FP, TCR-CD3 inh, Tn7 DDE FP, Tn6 DDE FP)
CN(C)c1ccc(N=Cc2cccn2C)cc1	mABHD4 FP 35, HTRA1 inhibitor 42 | HTRA1 conf inactive

Bioassay records (PubChem)
